Results on 1 protein are retold here after ChEMBL document CHEMBL1156792, “Application of the dipeptidyl peptidase IV (DPPIV/CD26) based prodrug approach to different amine-containing drugs” (J Med Chem, 2010).

Substrate in data set [1]: CC(C)[C@H](N)C(=O)N1CCC[C@H]1C(=O)N[C@H](C(=O)N1CCC[C@H]1C(=O)Nc1ncnc2c1ncn2[C@@H]1O[C@H](CO)[C@@H](O)[C@@H]1O)C(C)C
Kind of data set: (§1) Activity of human recombinant CD26 assessed as hydrolysis. The method in brief: (§2)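 Human recombinant CD26 (Sf9-expressed) was incubated with prodrug at several levels (2–50 μM, or 50–1000 μM for the AspPro conjugate). Hydrolysis was quantified by RP-8 HPLC at 15, 30 and 45 min. Km and Vmax were calculated at each time point and averaged over the three, with at least two to three independent experiments.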

Substrate in data set [2]: CC(C)[C@H](N)C(=O)N1CCC[C@H]1C(=O)Nc1ccc2ncccc2c1
Described as §1. An outline of the steps:
as §2

Substrate in data set [3]: COc1cccc2c1C(=O)c1c(O)c3c(c(O)c1C2=O)C[C@@](O)(C(=O)CO)C[C@@H]3O[C@H]1C[C@H](NC(=O)[C@@H]2CCCN2C(=O)[C@@H](N)C(C)C)[C@H](O)[C@H](C)O1
The data set is described as §1. An outline of the steps: as §2

Substrate in data set [4]: N[C@@H](CC(=O)O)C(=O)N1CCC[C@H]1C(=O)Nc1ccc2ncccc2c1
The description is as §1. An outline of the steps: as §2

B1: Dipeptidyl peptidase 4 (Homo sapiens), P27487 (protein)
chain: MKTPWKVLLGLLGAAALVTIITVPVVLLNKGTDDATADSRKTYTLTDYLKNTYRLKLYSLRWISDHEYLYKQENNILVFNAEYGNSSVFLENSTFDEFGHSINDYSISPDGQFILLEYNYVKQWRHSYTASYDIYDLNKRQLITEERIPNNTQWVTWSPVGHKLAYVWNNDIYVKIEPNLPSYRITWTGKEDIIYNGITDWVYEEEVFSAYSALWWSPNGTFLAYAQFNDTEVPLIEYSFYSDESLQYPKTVRVPYPKAGAVNPTVKFFVVNTDSLSSVTNATSIQITAPASMLIGDHYLCDVTWATQERISLQWLRRIQNYSVMDICDYDESSGRWNCLVARQHIEMSTTGWVGRFRPSEPHFTLDGNSFYKIISNEEGYRHICYFQIDKKDCTFITKGTWEVIGIEALTSDYLYYISNEYKGMPGGRNLYKIQLSDYTKVTCLSCELNPERCQYYSVSFSKEAKYYQLRCSGPGLPLYTLHSSVNDKGLRVLEDNSALDKMLQNVQMPSKKLDFIILNETKFWYQMILPPHFDKSKKYPLLLDVYAGPCSQKADTVFRLNWATYLASTENIIVASFDGRGSGYQGDKIMHAINRRLGTFEVEDQIEAARQFSKMGFVDNKRIAIWGWSYGGYVTSMVLGSGSGVFKCGIAVAPVSRWEYYDSVYTERYMGLPTPEDNLDHYRNSTVMSRAENFKQVEYLLIHGTADDNVHFQQSAQISKALVDVGVDFQAMWYTDEDHGIASSTAHQHIYTHMSHFIKQCFSLP
Turning to B1, the Km (usually the substrate concentration at which the rate is half of its maximum) worked out at 56 µM in data set [1], 25 µM in data set [2], 15 µM in data set [3] and 524 µM in data set [4]. The Vmax (nmol/hr/microg) in data set [1] came to 10; in data set [2] it was 32; in data set [3], 30; in data set [4], 70.
